Measurements gathered from unrelated publications.
Compare with care: the assays were run in different laboratories.
Target: Serine/threonine-protein kinase BRSK2 (BRSK2, Homo sapiens, UniProt Q8IWQ3)
One construct used (Q8IWQ3 1-736): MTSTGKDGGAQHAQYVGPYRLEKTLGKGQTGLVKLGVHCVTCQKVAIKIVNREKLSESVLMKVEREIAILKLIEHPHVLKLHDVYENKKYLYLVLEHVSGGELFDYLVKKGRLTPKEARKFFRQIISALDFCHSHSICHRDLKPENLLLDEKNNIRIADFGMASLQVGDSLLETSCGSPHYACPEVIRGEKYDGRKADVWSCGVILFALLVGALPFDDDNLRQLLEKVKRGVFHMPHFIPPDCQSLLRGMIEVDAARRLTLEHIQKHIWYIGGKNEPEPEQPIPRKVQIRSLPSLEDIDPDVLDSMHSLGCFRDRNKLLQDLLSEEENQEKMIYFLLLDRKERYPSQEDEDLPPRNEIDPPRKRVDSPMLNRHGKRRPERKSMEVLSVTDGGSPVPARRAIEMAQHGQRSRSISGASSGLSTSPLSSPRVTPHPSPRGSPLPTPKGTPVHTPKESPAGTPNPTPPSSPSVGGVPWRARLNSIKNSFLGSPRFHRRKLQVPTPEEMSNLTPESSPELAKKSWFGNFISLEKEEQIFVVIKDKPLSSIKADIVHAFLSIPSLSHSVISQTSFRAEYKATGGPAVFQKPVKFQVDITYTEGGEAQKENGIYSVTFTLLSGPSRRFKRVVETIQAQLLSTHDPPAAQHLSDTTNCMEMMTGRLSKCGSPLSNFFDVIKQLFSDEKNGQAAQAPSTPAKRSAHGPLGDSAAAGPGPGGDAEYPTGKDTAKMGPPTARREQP

The remaining binding of `CCOC(=O)c1cc2cc(-c3cc(C(=O)NCc4ccc(C(=O)O)cc4)nn3C)ccc2[nH]1` is reported as 67% (cell-free assay, competition with immobilised ligand; 0.1 µM).
For `CC(C)(C)C(=O)c1sc(NC2CCCCC2)nc1N`, the remaining activity was 95% (enzyme activity, inhibitor; 10 µM).
`CCc1ccccc1C(=O)Nc1n[nH]c2c(C)c(F)c(C3C(C#N)=C(C)N(C)C(C)=C3C#N)cc12` gave a remaining binding of 36% (cell-free assay, competition with immobilised ligand; 1 µM).
For `N#CCCc1ccc2c(c1)-c1[nH]c3ccc([N+](=O)[O-])cc3c1CC(=O)N2`, the remaining signal was 42% (cell-free assay; 0.5 µM).
The remaining activity of `Cc1sc(C(=O)NC2COC2)cc1-n1cc(NC(=O)Nc2c(F)cccc2Cl)cn1` is reported as 102% (enzyme activity, inhibitor; 10 µM).
`CNC(=O)c1cc(Oc2ccc(NC(=O)Nc3ccc(Cl)c(C(F)(F)F)c3)cc2)ccn1` gave a remaining signal of 103% (cell-free assay; 0.5 µM).
With `Cc1cc(NC(=O)c2cccc3cc(-c4cccc5[nH]nc(N)c45)ccc23)ccc1F` the activity vs control was 100% (enzyme activity, inhibitor; 0.1 µM).
`Cc1cc(-n2nc(Cc3cc(F)cc(C(F)(F)F)c3)nc2C)ccc1C(N)=O` has a remaining binding of 77% (cell-free assay, competition with immobilised ligand; 1 µM).
`CCN(CC)CCNC(=O)c1c(C)[nH]c(/C=C2\C(=O)Nc3ccc(F)cc32)c1C` has an inhibition of 82% (enzyme activity, inhibitor; 10 µM).
For `O=C1NC(=O)c2cc(Nc3ccc(F)cc3)c(Nc3ccc(F)cc3)cc21`, the remaining signal was 96.8% (cell-free assay; 0.5 µM).
With `CC(C)(C)c1nc(-c2cccc(NS(=O)(=O)c3c(F)cccc3F)c2F)c(-c2ccnc(N)n2)s1` the remaining activity was 50% (enzyme activity, inhibitor, radiometric; 1 µM).
For `Nc1ncnc2occ(-c3ccc(NC(=O)Nc4cc(C(F)(F)F)ccc4F)cc3)c12`, the remaining signal was 6.6% (cell-free assay, inhibitor; 20 µM).
With `CS(=O)(=O)N1CCCC(NC(=O)[C@H](CCC2CCCCC2)NC(=O)c2ccc(CNC(=O)c3cnc4ccccn34)cc2)C1` (stereo partly shown) the remaining binding was 100% (cell-free assay, competition with immobilised ligand; 0.1 µM).
`FC(F)c1nc2ccccc2n1-c1nc(N2CCOCC2)nc(N2CCOCC2)n1` has a remaining activity of 88% (enzyme activity, inhibitor; 10 µM).
`CCCS(=O)(=O)Nc1ccc(F)c(C(=O)c2c[nH]c3ncc(-c4ccc(Cl)cc4)cc23)c1F` has an inhibition of less than 10% (enzyme activity, inhibitor; 1 µM).
With `Cn1nc(C(=O)NCc2ccc(C(=O)O)cc2)cc1-c1ccc2[nH]ccc2c1` the remaining binding was 100% (cell-free assay, competition with immobilised ligand; 0.1 µM).
For `CC(C)(O)[C@H]1CC[C@H](Nc2ccc3ncc(-c4cccc(C(F)(F)F)c4)n3n2)CC1`, the remaining activity was 94.4% (enzyme activity, inhibitor; 1 µM).
The inhibition of `CN1CC(Oc2cnc(C#N)cc2-c2ccn3nc(NC(=O)C4CC4)cc3c2)C1` is reported as 16% (enzyme activity, inhibitor; 1 µM).
`Nc1nc(Nc2ccccc2)sc1C(=O)c1c(F)cccc1F` gave a remaining activity of 55% (enzyme activity, inhibitor; 10 µM).
For `CN(C)S(=O)(=O)c1ccc2c(c1)/C(=C/c1cc3c([nH]1)CCCC3)C(=O)N2`, the remaining signal was 48.7% (cell-free assay; 0.5 µM).
With `COc1cc(Nc2cnc(C#N)c(O[C@H](C)CN(C)C)n2)ncc1-c1cnn(C)c1` the remaining activity was 14% (enzyme activity, inhibitor, radiometric; 10 µM).
With `COc1cc(Cl)c(C(=O)N[C@@H](CN[C@H]2CC[C@@H](N)CC2)Cc2ccc(C#N)cc2)cc1-c1ccc(CN[C@H](C)c2ccc(C)cc2)o1` the remaining activity was 99% (enzyme activity, inhibitor; 1 µM).
For `CC(=O)c1c(NS(C)(=O)=O)c2cc(-c3ccc(Cl)cc3)c(-c3ccc(Cl)cc3Cl)nc2n(C)c1=O`, the remaining binding was 90% (cell-free assay, competition with immobilised ligand; 1 µM).
With `FC(F)(F)Oc1cccc(-c2cnc3ccc(-c4ccncc4)nn23)c1` the activity vs control was 99% (enzyme activity, inhibitor, radiometric; 5 µM).
`CSc1cccnc1N1CCN(Cc2nc3ccccc3[nH]2)CC1` gave a remaining binding of 100% (cell-free assay, competition with immobilised ligand; 1 µM).
`Cc1ccc(Nc2nccc(N(C)c3ccc4c(C)n(C)nc4c3)n2)cc1S(N)(=O)=O` has an inhibition of 1% (enzyme activity, inhibitor; 0.3 µM).
`CN(C)C(=O)Cn1cc(-c2nc(C3(c4ccc(-c5cnc(N)nc5)cc4)CC3)no2)cn1` has a remaining binding of 77% (cell-free assay, competition with immobilised ligand; 1 µM).
`CCCOc1ccc(OC)c(F)c1C(=O)c1ccc(C(=O)N[C@@H]2CNC[C@H]2NC(=O)c2ccc3[nH]ncc3c2)cc1` gave a remaining activity of 33% (enzyme activity, inhibitor; 10 µM).
